# Results reported in ChEMBL document CHEMBL1139414, “Conformationally constrained analogues of diacylglycerol. 29. Cells sort diacylglycerol-lactone chemical zip codes to produce diverse and selective biological activities” (J Med Chem, 2008).
# Active and inactive are the calls of the source. The calls are words filed in the database; no cut-off is given here.
# How the values were obtained:
# [1] = biological target: Protein kinase C alpha type (Mus musculus, UniProt P20444); assay: Displacement of [3H]PDBu form mouse PKCalpha by scintillation counting
# How it was run: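 Partially purified mouse PKCα; competition with [³H]PDBU. ID50 obtained by fitting a sigmoidal competition curve and converted to Ki = ID50/(1+L/Kd). Pure compounds tested at 6–7 concentrations; crude library compounds at a single 1 μM concentration. Triplicates per concentration, at least three experiments; mean ± SEM.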
# [2] = biological target: Transcription factor Jun (Mus musculus) (UniProt P05627); assay: Activation of AP1 expressed in BALB/c mouse JB6 cells coexpressing luciferase reportet gene at 100 ng/mL after 18 hrs relative to 12-O-tetradecanoylphorbol-13-O-acetate; type: cell-based
# How it was run: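 JB6 P+ cells seeded at 10⁴, transfected with 4x AP-1 luciferase reporter (0.2 μg DNA) using a 3:1 lipid reagent ratio; on day 3 treated with DMSO, TPA (10 ng/mL) or DAG-lactone (100 ng/mL); luciferase read 18 h later. Values normalized to TPA-induced activity; average of 6 independent assays.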
# [3] = tested on: NK92; assay: Induction of IFN-gamma production in human NK92 cells at 1 ug/mL after 6 hrs by ELISA; type: functional, cell-based
# How it was run: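 NK92 cells (10⁶ cells/mL) in RPMI with 10% FCS, glutamine and Pen/Strep at 37 °C for 6 h with derivative (1 μg/mL) alone or with IL12 (100 u/10⁶ cells), in duplicate wells. IFN-γ in supernatants by ELISA.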
# [4] = tested on: LNCaP; assay: Induction of apoptosis in human LnCAP cells pretreated at 10 uM for 16 hrs followed by 20 Gy radiation assessed after 24 hrs post radiation by fluorescence microscopy; type: functional, cell-based
# How it was run: (§1)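 LNCaP cells in RPMI-1640 with 0.2% human albumin replacing FCS from 24 h before the experiment; pretreated 16 h with compound (10 or 20 μM), then 20 Gy irradiation. Fixed 24 h post radiation, stained with bis-benzimide and scored by fluorescence microscopy; cells with ≥3 apoptotic bodies counted apoptotic. Average of two experiments ± SD.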
# [5] = tested on: LNCaP; assay: Induction of apoptosis in human LnCAP cells pretreated at 20 uM for 16 hrs followed by 20 Gy radiation assessed after 24 hrs post radiation by fluorescence microscopy; type: functional, cell-based; how it was run: as §1
# [6] = tested on: LNCaP; assay: Antitumor activity against human LnCAP cells transplanted in Swiss nude mouse assessed as reduction in ataxia telengiectasia mutated gene level at 12 mg/kg, ip administered as 2 injections at 24 hrs intervals assessed after 8 weeks by radioimmunoassay; type: functional, organism-based; parameters: dose 12 mg/kg; conditions: in the assay text read “48 hrs after first injection” for “after 8 weeks”
# How it was run: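 Orthotopic LNCaP prostate tumors (~100 mm³) in Swiss nude mice; 12 mg/kg i.p., two injections 24 h apart, prostate resected 48 h after first injection. ATM measured in tumor extracts relative to vehicle control.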
# [7] = tested on: LNCaP; assay: Antitumor activity against human LnCAP cells transplanted in Swiss nude mouse assessed as inhibition of tumor growth at 12 mg/kg, ip administered daily 16 hrs prior to 10 Gy radiation during first week followed by 2 injections at 48 hrs intervals during second week assessed after 8 weeks by radioimmunoassay; type: functional, organism-based; parameters: dose 12 mg/kg
# How it was run: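 Male Swiss nude mice (8–10 weeks) implanted orthotopically in prostate with 3.0×10⁶ LNCaP cells; used when serum PSA was 5.0–15.0 ng/mL. Drug 12 mg/kg i.p. in DMSO, 16 h before each 1 Gy local pelvic fraction (daily, Mon–Fri, total 10 Gy) in week 1, then two injections 48 h apart in week 2. Serum PSA by radioimmunoassay through week 8; mean per group.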
# [8] = tested on: MCF-10A; assay: Induction of human MCF10A cell motility at 10 uM after 20 hrs by photomicroscopy relative to diacylglycerol-lactone; type: functional, cell-based
# How it was run: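 MCF-10A cells seeded in a small circular area through a 10-hole manifold; at manifold removal, compound added to a final 10 μM (vehicle 1% v/v DMSO), 37 °C, 5% CO₂. Radial spread imaged over 20 h; radius in microns expressed as a ratio to the radius from the DAG-lactone positive control. Triplicate measurements.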
# [9] = tested on: CHO; assay: Translocation of GFP-tagged PKCbeta from cytosol to membrane compartment of CHO cells; type: functional, cell-based
# How it was run: (§2)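 GFP-tagged PKC isoforms overexpressed in CHO cells; live-cell localization followed by confocal microscopy before and after ligand (300 nM). Representative of 2 (PKCβ, ε) or 3 (PKCα, δ) independent experiments.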
# [10] = tested on: CHO; assay: Translocation of GFP-tagged mouse PKCdelta from cytosol to membrane compartment of CHO cells by confocal microscopy; type: functional, cell-based; conditions: Cricetulus griseus; how it was run: as §2
# [11] = tested on: CHO; assay: Translocation of GFP-tagged PKCalpha from cytosol to membrane compartment of CHO cells by confocal microscopy
# [12] = tested on: CHO; assay: Translocation of GFP-tagged PKCepsilon from cytosol to membrane compartment of CHO cells by confocal microscopy
# [13] = Selectivity ratio of Ki for mouse PKCalpha to Ki for RasGRP3
# Transcription factor Jun (Mus musculus), sequence (P05627 whole entry): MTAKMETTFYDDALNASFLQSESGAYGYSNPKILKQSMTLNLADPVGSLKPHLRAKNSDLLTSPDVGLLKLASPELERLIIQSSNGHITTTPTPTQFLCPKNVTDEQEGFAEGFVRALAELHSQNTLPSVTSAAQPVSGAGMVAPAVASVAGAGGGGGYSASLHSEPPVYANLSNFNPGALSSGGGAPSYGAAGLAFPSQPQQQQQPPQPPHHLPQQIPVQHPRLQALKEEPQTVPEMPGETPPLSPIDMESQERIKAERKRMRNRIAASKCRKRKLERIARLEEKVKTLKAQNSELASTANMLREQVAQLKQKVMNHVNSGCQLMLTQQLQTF
compound,measurement,setting,value
CCCCC(CC)C(=O)OCC1(CO)C/C(=C/c2ccc(Cl)c(F)c2)C(=O)O1 (racemic),Ki,[1],0.0101 µM
same,Activity,[2],Active
same,Activity,[3],Active
CCCC(CCC)C(=O)OCC1(CO)C/C(=C\c2ccc(C(F)(F)F)cc2)C(=O)O1 (racemic; form 1),Activity,[2],Active
same,Activity,[4],Active
same,Activity,[5],Active
same,Activity,[6],Active
same,Activity,[7],Active
same,Activity,[3],Active
CCCC(CCC)C(=O)OCC1(CO)C/C(=C\c2ccc(F)cc2)C(=O)O1 (racemic; form 1),Activity,[2],Active
same,Activity,[4],Active
same,Activity,[5],Active
CCC(C(=O)OCC1(CO)C/C(=C\c2ccc(-c3ccc(C(F)(F)F)cc3)cc2)C(=O)O1)c1ccccc1 (racemic; form 2),Activity,[8],Active
CCCCC(CC)C(=O)OCC1(CO)C/C(=C\c2ccc(Cl)c(F)c2)C(=O)O1 (racemic; form 2),Activity,[2],Active
same,Activity,[3],Active
CCCCC(CC)C(=O)OCC1(CO)C/C(=C\c2ccc(Cl)cc2)C(=O)O1 (racemic; form 2),Activity,[2],Active
same,Activity,[3],Active
CCCCC(CC)C(=O)OCC1(CO)C/C(=C\c2ccc(F)c(Br)c2)C(=O)O1 (racemic; form 2),Activity,[8],Active
same,Activity,[9],Active
same,Activity,[10],Active
same,Activity,[11],Active
same,Activity,[12],Active
O=C1OC(CO)(COC(=O)c2ccc([N+](=O)[O-])cc2)C/C1=C\c1ccc([N+](=O)[O-])cc1 (racemic; form 2),Ratio Ki,[13],57
